A selection: hits, their analogues and other compounds. The true share with any hit is near 1.1%.
GSK3B inh: blocks human GSK3beta kinase activity; P49841; GST-GSK3beta kinase, ADP-Glo luminescence, 60 min; hits give low values; activity score (negative = inhibition), % at 10 µM; 300,000 compounds, 0.038% hits;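 active means more than half of replicate wells score below -50%, meaning over 50% inhibition versus plate controls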;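 further: 0% = median DMSO wells and -100% = median GW8510 positive control wells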
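test system = GST-tagged human GSK3beta kinase, cell-free | reagent = 25 µM ATP with peptide substrate | dosing = one dose of 10 µM per compound | schedule = 60 min reaction, RT | detection = luminescent ADP-Glo measurement of ADP formed | control set = DMSO neutral wells and GW8510 at 20 µM as positive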
CDK5 inh: CDK5/p35 (human) kinase inhibition; Q00535+Q15078; Recombinant CDK5/p35, ADP-Glo luminescence, 60 min; inhibition, % at 10 µM; 330,000 compounds, 0.01% hits;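 active means highest replicate inhibition of at least 50% and at least 75% of replicates reaching 50%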;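 further: plate controls were DMSO neutral control for no effect and GW8510 at 10 µM for full effect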
SR-BI HDL uptake: mouse SR-BI HDL lipid transfer inhibition | ldlA[mSR-BI] CHO cells, DiI-HDL uptake fluorescence, 3 h | inhibition, % at 12.5 µM | 320,000 compounds, 0.96% hits | AID 488896;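 active means mean replicate inhibition of at least 70% and a set share of replicates each scoring 70 or more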;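 further: 0% = median of neutral control wells and 100% = median of positive control wells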
SR-BI DiI-HDL act: activators of SR-BI mediated HDL lipid uptake; 320,000 compounds, 0.096% hits; CHO ldlA[mSR-BI] cells, DiI-HDL uptake fluorescence, 3 h; 100 = double the neutral-control signal; activation, % at 12.5 µM;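 active means mean replicate activation of at least 60% and every replicate at or above 60%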;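 further: 0% = median plate neutral-control signal and 100% = twice that signal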
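System: CHO ldlA[mSR-BI] cells / Medium: HEPES-buffered (25 mM, pH 7.4) F12 plus 0.5% BSA / Probe or stimulus: labelled HDL, 10 µg/mL / Doses: single compound concentration, delivered by pin transfer / Schedule: 3 h, 37 °C / Measured by: DiI fluorescence, bottom read / Measure: cell-associated DiI fluorescence as measure of HDL uptake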
GSK3A inh: human GSK-3 alpha kinase inhibition; AID 2650; 320,000 compounds, 0.1% hits; ADP-Glo luminescence, 60 min; P49840; inhibition, % at 10 µM;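 active means more than half of replicates show inhibition above 20%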;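 further: GST-tagged GSK-3 alpha with peptide substrate and 25 µM ATP; 0% = DMSO neutral wells and 100% = GW8510 positive control wells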
Target sequence (P49840 whole entry, looked up): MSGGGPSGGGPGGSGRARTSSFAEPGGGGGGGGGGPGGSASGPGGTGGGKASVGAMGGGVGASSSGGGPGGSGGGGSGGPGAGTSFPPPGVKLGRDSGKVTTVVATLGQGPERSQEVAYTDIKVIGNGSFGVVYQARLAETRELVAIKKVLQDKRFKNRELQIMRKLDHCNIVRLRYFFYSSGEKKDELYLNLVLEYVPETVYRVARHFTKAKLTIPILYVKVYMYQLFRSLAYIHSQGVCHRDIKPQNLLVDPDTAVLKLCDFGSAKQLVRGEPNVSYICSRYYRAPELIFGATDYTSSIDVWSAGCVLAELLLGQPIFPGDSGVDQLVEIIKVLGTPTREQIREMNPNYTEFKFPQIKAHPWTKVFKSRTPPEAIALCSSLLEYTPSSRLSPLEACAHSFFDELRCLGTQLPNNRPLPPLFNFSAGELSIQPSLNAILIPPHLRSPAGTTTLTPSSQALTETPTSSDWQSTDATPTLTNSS
Starred values were filed as active, the others as inactive; · = no result shown.

SMILES | GSK3B inh | CDK5 inh | SR-BI HDL uptake | SR-BI DiI-HDL act | GSK3A inh
CCC(C)C(NC(=O)C1CCC(C)CC1)C(=O)Nc1ccc(OC)cc1OC (configuration not stated) | -2 | 0 | 79* | -79 | -1
Cc1cccc(NC(=O)c2ccc(OCc3c(C)noc3C)cc2)c1 | · | 0 | 73* | -73 | -1
CCOC(=O)C1=C(O)/C(=C/c2ccc(OCC(=O)O)c(OC)c2)SC1=Nc1ccc(OCC)cc1 | 4 | 2 | -6 | 6 | 3
CC(=O)Nc1ccc(NC(=O)c2cccc(C(=O)OC(C)C)n2)cc1 | -3 | 0 | 26 | -26 | 1
Cn1c(C(=O)N2CCCC(C(=O)NCc3cccs3)C2)cc2sccc21 (configuration not stated) | -1 | 2 | 41 | -41 | -2
CC(=O)c1ccc(N2CCN(C(=O)c3ccc(S(=O)(=O)NCc4ccco4)cc3)CC2)cc1 | · | -2 | 48 | -48 | 2
CSc1ccc(C(C(C(=O)c2cccs2)N2CCOCC2)N2CCOCC2)cc1 (configuration not stated) | 0 | 0 | -65 | 65* | 1
Cc1cc(=O)[nH]c(Nc2ccccc2C)n1 | -2 | 2 | 3 | -3 | -1
O=C(COC(=O)c1cccc(-n2cnnn2)c1)c1ccc(Br)cc1 | 2 | 0 | 9 | -9 | -1
COc1ccccc1/C=C1/C(=O)N(c2ccccc2)N=C1C | -2 | 0 | 18 | -18 | -1
O=C(Nc1cccc(C(F)(F)F)c1)C1CCCO1 (configuration not stated) | 0 | 1 | -20 | 20 | 0
Nc1cc(C(=O)O)c(N)c2c1C(=O)c1ccccc1C2=O | -1 | 22 | · | · | 55*
Cc1ccsc1/C=N/NC(=O)c1ccc(-n2cccc2)cc1 | -4 | 1 | 77* | -77 | 4
CCC(=O)Nc1ccc2c(c1)Cc1cc(NC(=O)CC)ccc1-2 | 1 | 0 | 74* | -74 | 6
Cc1cc(C)c2c(=O)[nH]c(SCC(=O)c3ccc(C)c(C)c3)nc2n1 | -28 | 1 | -22 | 22 | -2
Cc1[nH]c2ccccc2c1/C=N/Nc1nc(Nc2ccccc2)nc(N2CCOCC2)n1 | 0 | 1 | 130* | -130 | 0
Cc1cc(C)c(NC(=O)COc2cccnc2[N+](=O)[O-])c(C)c1 | · | 1 | -2 | 2 | -3
O=C(NCc1ccco1)c1ccc2c(c1)OCCO2 | 0 | -2 | 7 | -7 | 0
Cc1noc(C)c1CC(=O)Nc1ccc2c(c1)OCO2 | · | 0 | -4 | 4 | ·
Nc1c(C(=O)Nc2ccccc2)sc2nc3c(c(-c4ccco4)c12)CCC3 | 1 | 1 | 80* | -80 | 2
COCCOC(=O)C1=C(C)NC(=S)NC1/C=C/c1ccccc1 (configuration not stated) | 0 | 0 | 40 | -40 | -3
Cc1cccc(C(=O)NN/C=C/C(=O)c2ccccc2)c1 | 3 | 0 | 89* | -89 | 0
CCCCc1c(O)nc(SCC(=O)c2ccccc2)[nH]c1=O | 1 | 0 | -71 | 71* | -2
CC(C)(C)C(=O)NC1CC2CCCC(C1)N2C(=O)Nc1ccccc1 (configuration not stated) | -2 | 0 | -5 | 5 | -1
COc1cc(CNCc2ccc(OC)cc2OC)cc(OC)c1 | 0 | 0 | 19 | -19 | 0
CCCCCCCCC(NC(=O)c1ccc(C#N)cc1)C(=O)NCCC (configuration not stated) | · | -1 | 2 | -2 | -1
COCCn1c(SCc2cc(=O)n3cc(C)ccc3n2)nc2ccccc2c1=O | 4 | · | · | · | -1
CSc1nsc(/C=C/Nc2ccc(O)cc2C)c1C#N | 2 | 3 | 81* | -81 | 0
CC(C)CCNc1nc(N)c([N+](=O)[O-])c(NCC2CCCO2)n1 (configuration not stated) | -42 | 0 | -6 | 6 | 73*
Cc1cccc(N2C(=O)N3[C@H](c4ccc(Br)cc4)[C@@H]4C(=O)N(C(C)(C)C)C(=O)[C@@H]4[C@]3(C)C2=O)c1 | 3 | 0 | -60 | 60* | 6
